Screening results as filed in PubChem.
This is a sample that favours compounds with a hit; in the whole collection about 1.2% have one here.
NSD2 HMT inh: blocks human histone methyltransferase NSD2; 310,000 tested, 0.54% active; inhibition, % at 12.5 µM; O96028; NSD2 peptide methylation, AlphaScreen, 120 min; in the data active = inhibition above about 50%
TDP2 inh: TDP2 (human) inhibition, absorbance primary screen | O95551 | recombinant TDP2, T5PNP hydrolysis, p-nitrophenol absorbance 415 nm | inhibition, % at 12.8 µM | 370,000 tested, 0.34% active | AID 720702;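 active = inhibition above the mean of all tested compounds plus 3 SD, set per campaign, cut at about 25% in these data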
Target sequence (O95551 whole entry, looked up): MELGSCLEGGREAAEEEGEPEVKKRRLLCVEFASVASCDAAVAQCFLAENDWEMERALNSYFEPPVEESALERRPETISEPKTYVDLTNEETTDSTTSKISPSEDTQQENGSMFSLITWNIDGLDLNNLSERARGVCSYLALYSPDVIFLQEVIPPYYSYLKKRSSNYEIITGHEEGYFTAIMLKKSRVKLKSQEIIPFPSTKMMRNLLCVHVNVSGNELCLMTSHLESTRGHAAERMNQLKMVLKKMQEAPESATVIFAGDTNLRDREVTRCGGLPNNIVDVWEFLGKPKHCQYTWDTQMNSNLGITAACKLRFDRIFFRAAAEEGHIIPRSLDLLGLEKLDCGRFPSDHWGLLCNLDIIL
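Read-out basis: percent inhibition. System: recombinant human TDP2. Buffer or medium: Mg2+-containing Tris-HCl buffer, pH 7.5. Repeats: single replicate. Timing: reaction 2 h, 37 °C. Benchmarks: high control without enzyme, low control DMSO plus TDP2. Probe or stimulus: 5 mM T5PNP. Doses: 12.8 µM only. Measured by: epi absorbance of p-nitrophenol freed from T5PNP by hydrolysis.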
Fh CTSL1 inh: counter-screen for PFM18AAP inhibitors: inhibitors of F. hepatica cathepsin L1 | inhibition, % at 5.96 µM | recombinant F. hepatica cathepsin L1, Z-Leu-Arg-MCA fluorescence | 300,000 tested, 0.49% active;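 active = inhibition above the mean of all tested compounds plus 3 SD, set per screening campaign, cut at about 17% in these data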
UBC9 SUMO inh: SUMOylation inhibition | P63279 | HTRF SUMOylation assay, SAE1/SAE2 + UBC9, in vitro | inhibition, % at 35 µM | 290,000 tested, 0.36% active; in the data active = inhibition above about 50%, passing the limit was not always enough
Target sequence (P63279 whole entry, looked up): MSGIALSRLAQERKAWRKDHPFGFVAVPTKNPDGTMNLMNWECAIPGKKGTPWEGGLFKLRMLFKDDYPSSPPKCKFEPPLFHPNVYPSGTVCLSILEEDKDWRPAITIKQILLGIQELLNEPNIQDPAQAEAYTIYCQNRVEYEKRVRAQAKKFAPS
Alpha artifact: interferes with AlphaScreen signal, flagging NSD2 false positives; shares compounds with NSD2 HMT inh; AlphaScreen artifact counterscreen, preloaded methylated H4 peptide; AC35, µM (doses to about 10 µM); 1,500 tested, 9.4% active; AID 1053174; call rule not given here
Hits are given with their value; n = inactive; x = no result given.

SMILES	NSD2 HMT inh	TDP2 inh	Fh CTSL1 inh	UBC9 SUMO inh	Alpha artifact
O=C(CN(Cc1ccc(Cl)cc1)C(=O)CNS(=O)(=O)c1ccc(F)cc1)NCC1CCCO1 (configuration not stated)	n	n	n	n	x
COCCNC(=O)c1c(N)n(-c2ccccc2)c2nc3ccccc3nc12	n	n	n	n	x
COc1cccc(/C=C/C(=O)OCC(=O)NCC2CCCO2)c1 (configuration not stated)	n	n	n	n	x
COc1ccc(CCNC(=O)CN2C(=O)C(=O)N(C3CCCC3)C2=O)cc1OC	55	n	x	x	n
Cc1ccc(CN2CCCCC(NC(=O)c3ccc(COc4ccccc4)cc3)C2=O)cc1 (configuration not stated)	x	n	x	x	x
C=CCSc1nnc(-c2ccc(Cl)cc2Cl)o1	68.4	n	n	n	n
Cc1cccc(NC(=O)C2CCN(C(=O)NCc3ccccc3)CC2)c1C	66.3	n	n	n	n
CCn1c(O)c(/C=N/n2cnnc2)sc1=S	67	n	n	n	n
CCOC(=O)[C@]12CCCCC/C=C\1N(Cc1ccc(OC)cc1)C(=O)[C@H]2CC(=O)NCC1CCCCC1	x	n	x	x	x
CCOC(=S)SCC(=O)Nc1nccs1	n	n	n	n	x
COc1ccc(NS(=O)(=O)c2cccc(C(=O)N3CCCCCC3)c2)cc1	64.5	n	n	x	n
O=C1CC(C(=O)N2CCc3ccccc32)CN1c1ccccc1 (configuration not stated)	80	n	n	n	n
CSC1=NSC2=NC(=O)/C(=C\c3coc4ccccc4c3=O)C(=N)N12	74.4	n	n	n	n
COc1cc(/C=N/n2c(C)nnc2C)cc(OC)c1OC	83	n	n	n	n
CCc1ccc(N2CN=c3s/c(=C\c4ccccc4)c(=O)n3C2)cc1	61.1	n	n	n	n
CN(C)CCC(=O)c1ccc(F)cc1	n	n	n	n	x
CC(C)(C)c1[nH]nc2c1C(c1ccoc1)C(C#N)=C(N)O2 (configuration not stated)	76	n	n	n	n
COC(=O)[C@]12C[C@H](CC(=O)N3CCCCC3)C(=O)N(CCC3=CCCCC3)C1=C[C@H](C1CCCC1)O[C@@H]2C	x	n	x	x	x
Nc1nc(O)c(Sc2ccccc2[N+](=O)[O-])c(=O)[nH]1	54	n	n	n	n
CC(C)c1ccc(C(=O)NNC(=O)c2ccncc2)cc1	n	n	n	n	x
Cc1cc(C)nc(N2CCC(C(=O)N(C)CCc3ccccc3)CC2)n1	60.1	n	x	x	n
O=C1C(Cl)=C(N2CCCCCC2)C(=O)N1c1ccc(Br)cc1	n	n	n	n	x
Nc1ccn([C@@H]2O[C@H](C(=O)N3CCN(C(=O)C(F)(F)F)CC3)[C@@H](O)[C@H]2O)c(=O)n1	n	n	x	x	x
CN(Cc1c(O)ccc2c1oc(=O)c1ccccc12)C1CCCCC1	75	n	n	n	n
C[C@H](O)[C@@H]1C(=O)N2CCc3c([nH]c4cccc(-c5ccccc5)c34)[C@@H]2C[C@@H]1N(C)C(=O)c1ccco1	n	n	x	x	x
SMILES	NSD2 HMT inh	TDP2 inh	Fh CTSL1 inh	UBC9 SUMO inh	Alpha artifact
Cc1ccc(-n2c(C)c(C)c3c(N)ncnc32)cc1	67	n	n	n	n
COc1ccc(OC)c(NC(=O)Nc2c(O)ccc3ccccc23)c1	n	n	n	x	x
Cc1ccc(NC(=O)CN(C)CCOc2ccccc2)c([N+](=O)[O-])c1	74.5	n	n	n	n
Cc1ccc(-n2nc(C(=O)NCc3ccc(C)o3)c3c4ccccc4n(C)c3c2=O)cc1	53.2	n	n	n	n
COc1cc(/C=C2\C(=O)ON=C2c2ccccc2)cc(Cl)c1O	64	n	n	n	n
Cc1ccc(C(=O)NCCn2c(N)c(C#N)c3nc4ccccc4nc32)cc1	55	n	n	n	n
NS(=O)(=O)c1ccc(S(=O)(=O)N2CCN(C3CCCC3)CC2)cc1	118	n	n	n	n
O=C(CCCCCN1C(=O)C2C3C=CC(C3)C2C1=O)Nc1ccc2ncccc2c1 (configuration not stated)	95	n	x	x	n
COCc1[nH]nc2c1C(c1ccccc1)NC2=O (configuration not stated)	x	n	x	x	x
CN1C(=O)/C(=C/c2ccc(-c3ccccc3[N+](=O)[O-])o2)SC1=Nc1ccc(Cl)c(C(=O)O)c1	116.8	n	n	n	n
Oc1cc2c(cc1O)[C@H]1c3ccc(O)c(O)c3OC[C@@]1(O)C2	109	n	x	x	4µM
COc1ccc(NC(=O)N(C)C[C@H]2OCc3cnnn3CCCC(=O)N([C@H](C)CO)C[C@@H]2C)c(OC)c1	x	n	x	x	x
Cc1cc(C(=O)COc2cccc(-n3cnnn3)c2)c(C)n1-c1ccccc1	56	n	n	n	n
CNCCCC1Sc2ccccc2Oc2ccccc21 (configuration not stated)	71.8	n	n	n	n
CCN(CC)C(=O)c1cc([N+](=O)[O-])cc2c1-c1ccc([N+](=O)[O-])cc1C2=C(C#N)C#N	87	n	n	n	n
CCNC(=O)N(C)C[C@H]1N[C@@](CC)(C(=O)OC)[C@H]2C(=O)N(Cc3ccccc3)C(=O)[C@@H]12	x	n	x	x	x
CC(C)(C)[C@H]1C=C(C(=O)Nc2ccccc2)O[C@@H](OCCCCO)C1	x	n	n	x	x
COC(=O)[C@H](CC(C)C)N(CCc1cn(Cc2ccccc2)nn1)S(=O)(=O)c1ccc(F)cc1Br	x	n	x	x	x
Cc1ccc(S(=O)(=O)N2CCN(S(=O)(=O)c3ccccc3Br)CC2)cc1	x	n	x	x	x
O=C(Nc1nc2c(F)cccc2s1)c1cccs1	n	x	x	x	x
CCC[C@H]1CN(c2ccc(OC)cc2)C(=O)[C@@H]1CC(=O)NC	x	n	x	x	x
COc1ccc2nc(NC(=O)CS(=O)(=O)c3ccc(C)cc3)sc2c1	68.8	n	n	n	n
CCOc1ccc(C2C3=C(CCCC3=O)Nc3ccc4ncccc4c32)cc1 (configuration not stated)	n	n	n	n	x
O=C(Cn1ncc2c3ccccc3n(Cc3ccccc3)c2c1=O)NCCCN1CCCC1=O	n	n	n	n	x
CCOC(=O)C1(C)CCCN1C(=O)c1ccccc1OC (configuration not stated)	n	n	x	x	x
SMILES	NSD2 HMT inh	TDP2 inh	Fh CTSL1 inh	UBC9 SUMO inh	Alpha artifact
COc1ccc(C2CCc3cc4c(cc3C2=NOC(C)=O)OCO4)cc1OC (configuration not stated)	58	n	x	x	n
O=C(NCc1ccc(Cl)cc1)c1ccc(S(=O)(=O)N2CCCCC2)cc1	53	n	x	x	n
Cc1ccc(CN2CC(C(=O)Nc3ccccc3N3CCCC3)CC2=O)cc1 (configuration not stated)	n	n	n	x	x
CC(C)CN(C(=O)COC(=O)c1ccc([N+](=O)[O-])s1)c1c(N)n(Cc2ccccc2)c(=O)[nH]c1=O	65	n	n	x	n
Cn1c(-c2ccc(F)cc2)cnc1SCC(=O)Nc1ccccc1	n	n	n	n	x
Cc1c(/C=N\NC(=O)C2(C)CC2(Cl)Cl)cnn1C (configuration not stated)	n	n	n	n	x
O=C(N/N=C/c1ccc([N+](=O)[O-])o1)c1cc(-c2ccncc2)nc2ccccc12	n	n	n	n	x
CCCCn1c(Cn2nc(C(=O)O)c3ccccc3c2=O)nc2cc(S(N)(=O)=O)ccc21	102.5	n	n	n	n
CC(=O)N1C2CCCCC2S[C@H]2CCCCC21 (some centres not stated)	57	n	n	n	n
CNCCCCOc1ccccc1-c1ccccc1	64.5	n	n	n	n
